Measured values published in article PMC2805915 (Nature medicine, 2009).

Tests used:
[1] = tested on: Bcl6-dependent DLBCL cell lines; assay: Growth inhibition determination; assay type: cell-based, human; details: read-out: GI50 (concentration that inhibited the growth of the cell lines by 50% compared to control); 48 h; group of seven Bcl6-dependent DLBCL cell lines
How it was run: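 Cells seeded so untreated controls stayed in exponential growth through the 48 h exposure, then treated with 0.1–10 μM test compound or water vehicle in 10% serum medium. Viability read by resazurin reduction fluorescence (560Ex/590Em), with viable cells calculated from a standard curve and 6 replicates per condition, and verified by sulforhodamine B or ATP luminescence. Values normalized to controls. Experiments in triplicate. GI50 taken from dose-effect curves and reported as mean with 95% CI.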

[2] = tested on: Bcl6-independent DLBCL cell lines; assay: Growth inhibition determination; assay type: cell-based, human; details: read-out: GI50 (concentration that inhibited the growth of the cell lines by 50% compared to control); 48 h; group of four Bcl6-independent DLBCL cell lines
Bcl6 [3] = assay: Bcl6 immunoblot in DLBCL cells; assay type: cell-based, human
How it was run: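 Farage, OCI-Ly7 and SU-DHL4 cells exposed 24 h to 0.1, 0.25, 0.5 or 1 μM test compound; OCI-Ly7 also given 0.5 μM for 4, 6, 12, 18, 24 and 48 h. Compound added from concentrated stock to 10% serum medium. Lysates immunoblotted for Bcl6 with N-terminal (N3) and C-terminal (C19) antibodies, actin as loading control.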

Bcl6 [4] = assay: Protein decay determination; assay type: cell-based, human; details: OCI-Ly7; 0.5 µM PU-H71 after Cycloheximide 5 μM
How it was run: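 OCI-Ly7 cells, control or test-compound treated, incubated with 5 μM cycloheximide over a time course. Bcl6 and actin immunoblotted at each point; Bcl6/actin ratio quantified by densitometry with untreated cells set at 100% and plotted against time.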

BCL6 mRNA = assay: mRNA decay determination; assay type: cell-based, human; details: OCI-Ly7; versus vehicle-treated cells
How it was run: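 OCI-Ly7 cells pretreated 2 h with 0.5 μM test compound or control, then actinomycin D added for a time course. BCL6 mRNA quantified by QPCR against a standard curve, normalized to untreated cells; three independent experiments averaged to derive half-life.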

[5] = tested on: primary human DLBCL cells; assay: Primary cells treatment, viability; assay type: cell-based; details: 2.5 μM; 48 h; versus vehicle-treated controls
How it was run: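 Lymph node biopsies disrupted physically and separated by density gradient; cells kept in 80% RPMI/20% human serum with antibiotics, L-glutamine and HEPES. Exposed in triplicate to 2.5 μM test compound or water for 48 h. Viability read by ATP luminescence and dye exclusion, expressed as percent of vehicle control.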

Pharmacokinetic = assay type: in vivo; details: Farage xenograft mice, 75 mg per kg i.p.
How it was run: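 Mice bearing 1 cm3 Farage xenografts received a single 75 mg/kg i.p. dose of test compound; killed at 6, 12 and 24 h alongside controls. Serum, tumor and normal tissues assayed for compound concentration by HPLC-MS.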

OCI-Ly7 xenografts = assay: Mice xenotransplant study, OCI-Ly7; assay type: in vivo, SCID mice; details: 75 mg per kg per day; 20 days
SU-DHL6 xenograft = assay: Mice xenotransplant study, SU-DHL6; assay type: in vivo, SCID mice; details: 75 mg per kg per day; 20 days
How it was run: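 Additional cohort of SCID mice with s.c. OCI-Ly7 or SU-DHL6 xenografts held until mean tumor volume reached 500 mm3, then given test compound i.p. for 20 days; tumor volume followed by caliper every other day.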

Toledo xenografts = assay: Mice xenotransplant study, Toledo; assay type: in vivo, SCID mice; details: Bcl6-independent; similar dose (75 mg per kg per day)
[6] = tested on: Farage, OCI-Ly7 and SU-DHL4 DLBCL xenografts; assay: Mice xenotransplant study, pooled; assay type: in vivo, SCID mice; details: 75 mg per kg per day
How it was run: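 Male SCID mice, 6–8 weeks old, injected s.c. in the left flank with 10^7 low-passage DLBCL cells. At palpable size (about 75–100 mm3, 24–33 days), pairs were randomized to vehicle or 75 mg/kg/day test compound i.p. (reconstituted in sterile water) for 10 days, n = 5 per arm per line. Caliper volume was measured every other day as (smallest diameter² × largest)/2. Mice were euthanized when ≥2 of 10 tumors reached 20 mm. Tumors were weighed and TUNEL-scored as apoptotic/total cells. Survival ran from treatment start to death or tenfold volume rise, by Kaplan-Meier with Cox's F test.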

[7] = Toxicity in xenografted mice; assay type: in vivo, SCID mice; details: 75 mg per kg per day, 10 days
How it was run: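 Xenografted SCID mice dosed i.p. at 75 mg/kg/day were weighed every other day. At euthanasia, blood was collected and tumors and other tissues were harvested, weighed and examined microscopically by pathologists.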

Mice toxicity studies = assay type: in vivo, Balb/c mice; details: 50 or 75 mg per kg per day; 10 days

CC(C)NCCCn1c(Sc2cc3c(cc2I)OCO3)nc2c(N)ncnc21 [PU-H71]
GI50 [1]: 1.39 µM | GI50 [2]: 71 µM | Bcl6 protein abundance (Bcl6 [3]; 24 h, 0.1-1 μM, Farage, OCI-Ly7 and SU-DHL4): dose-dependent reduction | Bcl6 protein (immunoblot, antibodies N3 and C19) (Bcl6 [3]; OCI-Ly7, 0.5 μM, after 18 h): barely detectable | time for relative Bcl6 protein abundance to decrease from 100% to 50% (Bcl6 [4]): 5 h | increase in Bcl6 mRNA decay rate (BCL6 mRNA): 32% | cases among 21 DLBCLs with greater than 25% loss of viability [5]: 19 | PU-H71 concentration in tumor (Pharmacokinetic; 6 h): 42.1 µg/g | PU-H71 concentration in tumor (Pharmacokinetic; 12 h): 27.6 µg/g | PU-H71 concentration in tumor (Pharmacokinetic; 24 h): 12 µg/g | PU-H71 in serum (Pharmacokinetic; after the 6 h timepoint): undetectable | tumor volume in steady phase (OCI-Ly7 xenografts): ~500 mm^3 | tumor volume (SU-DHL6 xenograft): ≤ 100 mm^3 | effect on xenograft growth (Toledo xenografts): no effect | DLBCL size and weight compared to control ([6]; 10 days): potently reduced | survival (tumor growth to critical mass as surrogate) v controls ([6]; n = 15, Cox's F test P < 0.0001): significantly prolonged | toxicity from behavioral, macroscopic or microscopic standpoints [7]: no evidence of toxicity | hematologic, renal or hepatic toxicity (blood counts, chemistry, liver function, thyroid hormone) (Mice toxicity studies): no evidence of hematologic, renal or hepatic toxicity | macroscopic or microscopic toxicity (Mice toxicity studies): no evidence of macroscopic or microscopic toxicity
